Results as given in ChEMBL document CHEMBL3588851, “Antiviral Matrine-Type Alkaloids from the Rhizomes of Sophora tonkinensis” (J Nat Prod, 2015).
Calls of active or inactive are those of the source. No cut-off for these calls is given here.

Key:
Influenza A virus [1] = test: Antiviral activity against influenza A virus (A/Hanfang/359/95(H3N2)) infected in MDCK cells assessed as inhibition of virus-induced cytopathogenic effect at maximal nontoxic concentration dosed 1 hr after viral adsorption; type: functional, organism-based
Coxsackievirus B3 [2] = test: Antiviral activity against coxsackievirus B3 infected in African green monkey Vero cells assessed as inhibition of virus-induced cytopathogenic effect at maximal nontoxic concentration dosed 1 hr after viral adsorption; type: functional, organism-based
In short: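 Confluent Vero monolayers in 96-well plates infected with 100 TCID50 CVB3. After 1 h adsorption at 37 °C, cells washed with PBS. Then incubated at 37 °C in maintenance medium (MEM + 2% FBS) with or without compound, tested at its maximal nontoxic concentration.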

Coxsackievirus B3 [3] = test: Antiviral activity against coxsackievirus B3 infected in African green monkey Vero cells assessed as inhibition of virus-induced cytopathogenic effect dosed 1 hr after viral adsorption; type: functional, organism-based; details: Enterovirus B
In short: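 Confluent Vero monolayers were infected with 100 TCID50 CVB3 and adsorbed for 1 h at 37 °C. They were then washed with PBS and kept at 37 °C in MEM plus 2% FBS, with or without a range of compound concentrations. Ribavirin served as positive control.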

[4] = Selectivity index, ratio of TC50 for African green monkey Vero cells to IC50 for coxsackievirus B3 infected in African green monkey Vero cells; type: toxicity, cell-based; details: read-out: Selectivity Index
In short: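 SI = TC50/IC50. TC50 from 48 h CPE-monitored Vero toxicity, calculated by Reed and Muench. IC50 from Vero monolayers infected with 100 TCID50 CVB3, adsorbed 1 h at 37 °C, PBS-washed, then maintained in MEM + 2% FBS with compound at 37 °C.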

[5] = Cytotoxic activity against African green monkey Vero cells assessed as cytopathogenic effect incubated for 48 hrs; type: cell-based; details: chlorocebus sabaeus, read-out: TC50
In short: (§1)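 Cells plated in 96-well plates; after 24 h, monolayers exposed to various concentrations of compound for 48 h at 37 °C, 5% CO2. Toxicity monitored by cytopathogenic effect (CPE). Median toxic concentration (TC50) calculated by the Reed and Muench method.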

Coxsackievirus B3 [6] = test: Antiviral activity against coxsackievirus B3 infected in African green monkey Vero cells assessed as inhibition of virus-induced cytopathogenic effect dosed 1 hr after viral adsorption relative to ribavirin; type: functional
[7] = Selectivity index, ratio of TC50 for […] MDCK cells to IC50 for influenza A virus (A/Hanfang/359/95(H3N2)); type: toxicity, cell-based; details: read-out: Selectivity Index
In short: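 SI is TC50/IC50. TC50: MDCK cells were plated for 24 h, then exposed to graded compound concentrations for 48 h at 37 °C in 5% CO2, scored by CPE, and calculated by Reed–Muench. IC50 came from the H3N2-infected MDCK assay, with 1 h adsorption and then compound in MEM plus 2% FBS.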

[8] = Cytotoxic activity against MDCK cells assessed as cytopathogenic effect incubated for 48 hrs; type: cell-based, Canis lupus familiaris; details: dog, read-out: TC50; in short: as §1
Influenza A virus [9] = test: Antiviral activity against influenza A virus (A/Hanfang/359/95(H3N2)) infected in MDCK cells assessed as inhibition of virus-induced cytopathogenic effect dosed 1 hr after viral adsorption; type: functional, organism-based

Structure (SMILES)	inhibition (Influenza A virus [1])	inhibition (Coxsackievirus B3 [2])	selectivity ratio [7]	IC50 (Influenza A virus [9])	other results
O=C1[C@@H](O)CC[C@@H]2[C@H]3CCC[N+]4([O-])CCC[C@@H](CN12)[C@@H]34 (some centres not stated)	inactive	inactive	–	–	–
O=C1C=C[C@@H](O)[C@@H]2[C@H]3CCC[N+]4([O-])CCC[C@@H](CN12)[C@@H]34 (some centres not stated)	inactive	–	–	–	IC50 (Coxsackievirus B3 [3]): 26.6 µM; selectivity ratio [4]: 4.3; CC50 at 48 h [5]: 115 µM; Ratio IC50 (Coxsackievirus B3 [6]): 45
O=C1C=C[C@H](O)[C@@H]2[C@H]3CCCN4CCC[C@@H](CN12)[C@@H]34	–	inactive	5.7	84.7 µM	CC50 at 48 h [8]: 479 µM
O=c1cccc2n1C[C@@H]1CCCN3CCC[C@H]2[C@H]13	–	inactive	4.3	63.1 µM	CC50 at 48 h [8]: 273 µM
O=C1C=C[C@@H](O)[C@@H]2[C@H]3CCCN4CCC[C@@H](CN12)[C@@H]34	–	inactive	> 3.1	242 µM	CC50 at 48 h [8]: > 762 µM
O=C1CCC[C@@H]2[C@H]3CCC[N+]4([O-])CCC[C@@H](CN12)[C@@H]34 (some centres not stated)	inactive	inactive	–	–	–
O=C1CCC[C@@H]2[C@H]3CCCN4CCC[C@@H](CN12)[C@@H]34	inactive	inactive	–	–	–
O=C1[C@@H](O)CC[C@@H]2[C@H]3CCCN4CCC[C@@H](CN12)[C@@H]34	inactive	–	–	–	IC50 (Coxsackievirus B3 [3]): 184 µM; selectivity ratio [4]: 4.1; CC50 at 48 h [5]: 757 µM
O=C1CCC[C@@H]2[C@H]3CCCN4CCC[C@@](O)(CN12)[C@@H]34	inactive	–	–	–	IC50 (Coxsackievirus B3 [3]): 252 µM; selectivity ratio [4]: > 3; CC50 at 48 h [5]: > 757 µM
O=C1CCC[C@@H]2[C@H]3CCC[N+]4([O-])CCC[C@@](O)(CN12)[C@@H]34 (some centres not stated)	inactive	inactive	–	–	–
O=C1C=CC[C@@H]2[C@H]3CCCN4CCC[C@@](O)(CN12)[C@@H]34	–	inactive	> 1.7	440 µM	CC50 at 48 h [8]: > 762 µM
O=C1CC=C[C@@H]2[C@H]3CCCN4CCC[C@@](O)(CN12)[C@@H]34	inactive	inactive	–	–	–
O=C1C=CC[C@@H]2[C@H]3CCC[N+]4([O-])CCC[C@@](O)(CN12)[C@@H]34 (some centres not stated)	–	inactive	–	–	–
O=C1C=CC[C@@H]2[C@H]3CCCN4CCC[C@@H](CN12)[C@@H]34	inactive	inactive	–	–	–
O=C1C=CC[C@@H]2[C@H]3C[C@H](O)CN4CCC[C@@H](CN12)[C@@H]34	inactive	–	–	–	IC50 (Coxsackievirus B3 [3]): 197 µM; selectivity ratio [4]: > 3.9; CC50 at 48 h [5]: > 762 µM
NC(=O)c1ncn([C@@H]2O[C@H](CO)[C@@H](O)[C@H]2O)n1 [RIBAVIRIN]	–	–	813	–	IC50 (Coxsackievirus B3 [3]): 1200 µM; selectivity ratio [4]: 6.8
O=C1C=CC[C@@H]2[C@H]3CCC[N+]4([O-])CCC[C@@H](CN12)[C@@H]34 (some centres not stated) [OXYSOPHOCARPINE]	–	inactive	> 1.9	403 µM	CC50 at 48 h [8]: > 762 µM
O=C1CCC[C@@H]2[C@H]3C[C@H](O)CN4CCC[C@@H](CN12)[C@@H]34	inactive	inactive	–	–	–
CCOC(=O)C1=C[C@@H](OC(CC)CC)[C@H](NC(C)=O)[C@@H](N)C1 [OSELTAMIVIR]	–	–	2870	1.07 µM	–
